Screening results deposited in PubChem BioAssay by Broad Institute.
Compounds with a hit are over-represented: about 1% of the library has one in this group of screens.
ERp5 inh: inhibitors of ERp5-driven insulin aggregation, primary screen, biochemical, turbidity, absorbance 650 nm, single point; 90 min; inhibition, % at 9.99 µM; 0.05% of 350,000 active;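 active = mean replicate inhibition above about 25%, with every replicate also reaching it, limit read from the data, passing the limit was not always enough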
RAD54 branch: inhibitors of human RAD54 branch migration, primary screen, biochemical, fluorescence, single point; RAD54 Holliday junction branch migration, FAM/BHQ fluorescence; inhibition, % at 10.4 µM; 0.14% of 360,000 active;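 active = mean normalized replicate activity at least 40 and at least half of replicates scoring 40 or more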;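 also: 0% = median of neutral control wells and 100% = median of positive control wells; inhibitors cause a drop in the FAM fluorescence signal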
Target sequence (Q92698 whole entry, looked up): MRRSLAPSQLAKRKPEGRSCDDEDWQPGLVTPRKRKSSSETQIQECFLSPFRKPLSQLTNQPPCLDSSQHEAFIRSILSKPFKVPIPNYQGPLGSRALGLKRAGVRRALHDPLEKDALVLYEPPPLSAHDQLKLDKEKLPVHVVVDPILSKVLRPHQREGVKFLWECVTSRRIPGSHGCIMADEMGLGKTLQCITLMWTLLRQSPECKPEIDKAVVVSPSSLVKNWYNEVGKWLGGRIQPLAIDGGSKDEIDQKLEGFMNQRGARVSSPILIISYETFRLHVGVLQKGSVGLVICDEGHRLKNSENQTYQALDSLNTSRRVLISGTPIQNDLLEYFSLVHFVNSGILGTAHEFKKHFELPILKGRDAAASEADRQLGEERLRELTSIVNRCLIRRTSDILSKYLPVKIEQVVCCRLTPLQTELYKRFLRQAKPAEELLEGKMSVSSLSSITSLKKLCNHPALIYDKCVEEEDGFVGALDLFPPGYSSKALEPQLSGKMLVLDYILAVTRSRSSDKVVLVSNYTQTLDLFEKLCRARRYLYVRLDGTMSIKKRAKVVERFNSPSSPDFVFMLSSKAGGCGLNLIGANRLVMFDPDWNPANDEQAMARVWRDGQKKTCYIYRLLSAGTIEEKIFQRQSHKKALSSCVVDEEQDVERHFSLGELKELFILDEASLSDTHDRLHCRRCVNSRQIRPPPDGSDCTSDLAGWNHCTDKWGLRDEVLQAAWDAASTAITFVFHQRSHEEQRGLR
CAL PDZ FP-1: CAL PDZ peptide-binding inhibitors, primary screen, biochemical, fluorescence polarization, Cer-tagged CAL PDZ, HTS. purified CAL PDZ, TMR-peptide fluorescence polarization, 1 h. inhibition, % at 20 µM. 0.02% of 330,000 active;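 active = highest replicate inhibition of at least 40%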;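 also: plate controls were DMSO neutral control wells for no effect and unlabeled competitor peptide control wells for full effect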
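Material – purified CerCALP PDZ construct · Detection – FP readout, S and P plane fluorescence · Measure – percent inhibition from loss of millipolarization · Controls – unlabelled peptide for full inhibition, DMSO wells as neutral · Probe or stimulus – TMR-labelled reporter peptide T*-PRC34 bound in PDZ groove · Times – 1 h at RT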
PDI turbidity: inhibitors of human PDI, primary screen, biochemical, turbidity, single point, plate reader | PDI insulin aggregation turbidity, A650, 90 min | inhibition, % at 10 µM | 0.052% of 350,000 active;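 active = mean inhibition across replicates of 30% or more, whatever share of single replicates reach that level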
CAL PDZ FP-2: untagged CAL PDZ binding inhibitors, primary screen, biochemical, fluorescence polarization, HTS. Golgi-associated PDZ and coiled-coil motif-containing protein (Homo sapiens), Q9HD26. purified CAL PDZ, TMR-peptide fluorescence polarization, 1 h. inhibition, % at 24.9 µM. 0.92% of 300,000 active;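 active = mean inhibition of at least 30% with at least half of replicates also reaching 30%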;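 also: 0% = DMSO neutral control and 100% = excess unlabeled competitor peptide PRC23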
RAD52 anneal inh: RAD52 DNA annealing inhibitors, primary screen, biochemical, FRET, single point, set 2; recombinant RAD52 DNA annealing, FRET fluorescence; 0.46% of 360,000 active; inhibition, % at 18.7 µM; DNA repair protein RAD52 homolog (Homo sapiens), P43351;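 active = every replicate showing at least 50% inhibition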
The depositor's hits bear a star; nt = no result shown; + = active, no number; ! = not confirmed by another sample.

SMILES | ERp5 inh | RAD54 branch | CAL PDZ FP-1 | PDI turbidity | CAL PDZ FP-2 | RAD52 anneal inh
COc1ccc(S(=O)(=O)Nc2ccc3c(c2)CC(=O)N([C@H](C)CO)C[C@@H](C)[C@@H](CN(C)Cc2ccc(C(=O)O)cc2)O3)cc1 | 7 | -4 | nt | nt | nt | -4
CCOc1ccc(/C=C/C(=O)Oc2ccccc2)cc1 | 3 | -6 | 0 | -2 | -1 | 2
CCOCCCNC(=O)N[C@H](C(=O)OC)C(C)CC (some centres undefined) | 3 | nt | 0 | -2 | -6 | -3
C[C@H](CO)N1C[C@H](C)[C@@H](CN(C)S(=O)(=O)c2ccc(Oc3ccccc3)cc2)OCc2cnnn2CCCC1=O | 89*! | 2 | nt | 19 | nt | 3
CN(C)/C=C/c1[nH]c(=O)[nH]c(=O)c1[N+](=O)[O-] | 3 | 3 | 0 | 2 | 77* | -17
CC(=O)c1ccc(NC(=O)Cn2cnc(S(=O)(=O)N3CCCCC3)c2)cc1 | -2 | 7 | -3 | -2 | -2 | -11
CCN1C(=O)CS/C1=N\S(=O)(=O)c1ccc(Cl)cc1 | 0 | -7 | 64* | 3 | -2 | -16
N#CCC(=O)Nc1nc(-c2ccc3c(c2)OCCO3)cs1 | 2 | nt | 0 | -5 | 74* | -17
O=C(C[C@@H]1CC[C@H]2[C@@H](COC[C@H](O)CN2Cc2ccccc2F)O1)NC1CCC1 | nt | 4 | nt | nt | nt | nt
Cc1oc(S(=O)(=O)N2CCCCC2)cc1NC(=O)Nc1ccc(F)cc1 | 3 | nt | -1 | 3 | 45* | -11
Cc1noc(C)c1S(=O)(=O)Nc1ccc2c(c1)C(=O)N([C@H](C)CO)C[C@@H](C)[C@H](CN(C)S(=O)(=O)c1ccc(F)cc1)OCCCC[C@@H](C)O2 | -8 | -8 | nt | nt | nt | 59*
CC(C)C(c1nnnn1C1CCCCC1)N1CCc2ccccc21 (centres undefined) | nt | -6 | 0 | 4 | 2 | nt
CC(Sc1nnnn1C)C(=O)Nc1ccc2c(c1)OCCO2 (centres undefined) | 4 | nt | -1 | -6 | 44* | -5
Cn1ccc2c(N(Cc3ccccc3)Cc3ccccc3)cc3c(c21)C1CCC3C1 (centres undefined) | -1 | -2 | nt | nt | nt | -12
Cn1c(COc2ccccc2)nnc1SCC(=O)Nc1ccc2c(c1)OCO2 | -7 | -1 | -2 | 1 | -2 | -8
Cc1ccc(S(=O)(=O)CCC(=O)OCC(=O)Nc2cccc(S(=O)(=O)N3CCCCC3)c2)cc1 | -2 | -3 | nt | -1 | nt | -41
O=C(COC(=O)Cc1ccc(F)cc1)NC1CCCCC1 | -3 | -6 | 0 | 3 | 34* | -12
C[C@@H]1CN([C@@H](C)CO)C(=O)Cc2cc(NC(=O)Nc3ccc(C(F)(F)F)cc3)ccc2O[C@H]1CN(C)S(C)(=O)=O | 0 | -13 | nt | nt | nt | 11
O=C(CCc1ccccc1)Nc1nncs1 | nt | -8 | nt | 1 | -4 | nt
COc1ccc(/C=C/C(=O)N2CCN(c3ccccc3)CC2)cc1S(=O)(=O)N1CCOCC1 | -4 | nt | 0 | -4 | 52* | -10
O=C(CN1C(=O)NC2(CCCC2)C1=O)Nc1cc(C(F)(F)F)ccc1N1CCCCC1 | 34* | 3 | -1 | -11 | -10 | -6
[O-][n+]1cccc2cccc(O)c21 | -5 | 10 | 0 | 18 | 49* | 5
O=C(C[C@H]1CC[C@H](NS(=O)(=O)c2cccc(F)c2)[C@H](CO)O1)NCc1ccc2c(c1)OCO2 | -2 | 4 | nt | nt | nt | 9
Cc1ccc(S(=O)(=O)Nc2cccc3c2O[C@@H](CN(C)S(C)(=O)=O)[C@@H](C)CN([C@H](C)CO)C3=O)cc1 | 1 | -10 | nt | nt | nt | 10
CCCCOc1ccc(C(=O)NCC(=O)NCc2ccncc2)cc1 | -5 | -12 | 0 | -1 | -2 | -19
SMILES | ERp5 inh | RAD54 branch | CAL PDZ FP-1 | PDI turbidity | CAL PDZ FP-2 | RAD52 anneal inh
CC(=O)N(C)C[C@H]1Oc2cc(-c3cccc(C#N)c3)ccc2S(=O)(=O)N([C@@H](C)CO)C[C@H]1C | -1 | 5 | nt | nt | nt | 4
O=c1c(OC2OC(CO)C(O)C(O)C2OC2OC(CO)C(O)C(O)C2O)c(-c2ccc(O)cc2)oc2cc(O)cc(O)c12 (centres undefined) | -1 | -15 | 0 | nt | 4 | 2
C[C@H](CO)N1C[C@H](C)[C@@H](CN(C)Cc2ccc3c(c2)OCO3)Oc2ccc(NC(=O)Nc3cccc4ccccc34)cc2CC1=O | -1 | 30 | nt | nt | nt | 55*
C[C@H]1CCCCO[C@@H](CN(C)S(=O)(=O)c2cccs2)[C@@H](C)CN([C@@H](C)CO)C(=O)c2cc(NS(=O)(=O)c3cn(C)cn3)ccc2O1 | 3 | -1 | nt | nt | nt | 109*
Cc1cc(/C=C(\C#N)C(=O)O)c(C)n1-c1ccc(Br)cc1 | 4 | 4 | -2 | 1 | + | -17
O=C(c1cc2nc(-c3ccco3)cc(C(F)(F)F)n2n1)N1CCCCCC1 | 3 | -16 | 0 | 7 | 1 | -68
Cc1cc(C(=O)Nc2cccc3c2O[C@H](CN(C)C(=O)NC2CCCCC2)[C@@H](C)CN([C@H](C)CO)C3=O)n(C)n1 | 2 | -6 | nt | nt | nt | 11
C[C@H](CO)N1C[C@H](C)[C@@H](CN(C)Cc2cccnc2)Oc2cc(Br)ccc2S1(=O)=O | -6 | 0 | nt | nt | nt | -3
C[C@@H]1CCCCO[C@H](CN(C)C(=O)NC2CCCCC2)[C@@H](C)CN([C@H](C)CO)C(=O)c2cc(NC(=O)c3ccncc3)ccc2O1 | 1 | -4 | nt | nt | nt | -30
O=C(c1ccccn1)N1CC2(C1)[C@H](c1ccccc1)[C@@H](CO)N2C(=O)C1CC1 | -3 | nt | nt | nt | nt | -9
CCN(CC)CCn1c(SCC(=O)Nc2cccc(OC)c2)nc2c(sc3ccccc32)c1=O | 8 | nt | -1 | 0 | 1 | -24
CC(CN1CCN(C)CC1)OC(=O)c1cccc(Cl)c1 (centres undefined) | 1 | 2 | nt | 1 | 157* | -7
O=C(C[C@H]1C[C@H](C(=O)N2CCOCC2)[C@@]2(CCC3CCCC3)c3[nH]c4cc(-c5ccco5)ccc4c3CCN2C1=O)NCCN1CCOCC1 | 0 | 8 | -1 | 21 | -2 | -24
O=C1c2ccccc2-c2onc3c(N4CCN(CCO)CC4)cc(N4CCN(C(=O)c5ccco5)CC4)c1c23 | 7 | 31 | -3 | -9 | -2 | -42
COc1ccc2c3c([nH]c2c1)[C@@H](CO)N(C(=O)CN(C)C)CC31CN(CC2CC2)C1 | -1 | nt | nt | nt | nt | 56*
C#CCOCCOCCOCCNc1nc(N2CCN(C(=O)C(Cc3cc4ccccc4[nH]3)n3cc(C(N)C(C)CC)nn3)CC2)nc(N2CCN(C(=O)C(Cc3cc4ccccc4[nH]3)n3cc(C(N)C(C)CC)nn3)CC2)n1 (centres undefined) | nt | 9 | 0 | 55* | 7 | nt
Cc1ccc(NC(=S)Nc2ccc(OC(F)F)c(Cl)c2)cc1F | -4 | nt | 0 | 3 | 66* | 0
